Measured values taken from ChEMBL document CHEMBL3632545, “1,3-Disubstituted and 1,3,3-trisubstituted adamantyl-ureas with isoxazole as soluble epoxide hydrolase inhibitors” (Bioorg Med Chem Lett, 2015).
In brackets after ≈: the same amount, converted by molar mass.

Columns and labels:
[1] = target: T1, Bifunctional epoxide hydrolase 2 (Homo sapiens, UniProt P34913); test: Inhibition of recombinant human soluble epoxide hydrolase using CMNPC as substrate by kinetic fluorescent assay
T1 sequence (P34913 whole entry): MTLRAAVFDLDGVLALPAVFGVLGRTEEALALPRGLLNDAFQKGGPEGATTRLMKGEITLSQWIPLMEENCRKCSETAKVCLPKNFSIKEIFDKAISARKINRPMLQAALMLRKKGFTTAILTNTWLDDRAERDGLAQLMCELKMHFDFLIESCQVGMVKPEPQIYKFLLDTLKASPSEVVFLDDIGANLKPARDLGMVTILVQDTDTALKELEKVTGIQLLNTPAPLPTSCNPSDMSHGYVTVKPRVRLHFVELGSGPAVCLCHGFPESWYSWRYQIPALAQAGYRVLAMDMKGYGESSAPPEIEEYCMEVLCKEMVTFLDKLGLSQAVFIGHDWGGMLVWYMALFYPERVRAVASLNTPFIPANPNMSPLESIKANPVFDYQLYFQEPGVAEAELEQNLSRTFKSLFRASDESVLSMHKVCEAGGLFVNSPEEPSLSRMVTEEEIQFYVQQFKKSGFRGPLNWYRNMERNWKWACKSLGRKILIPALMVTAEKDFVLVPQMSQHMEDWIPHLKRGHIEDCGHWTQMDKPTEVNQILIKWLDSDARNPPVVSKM
In short: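 Recombinant purified human sEH, CMNPC substrate, kinetic fluorescence read-out; IC50 derived. Where reported, values are the mean ± standard deviation of three separate measurements.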

[2] = Metabolic stability in human liver microsomes assessed as compound remaining at 1 uM after 30 mins by LC/MS/MS analysis in presence of NADPH generating system; format: ADME; conditions: read-out: Stability
In short: (§1)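 Compound at 1 μM incubated with human liver microsomes (1 mg/mL) at 37°C for 30 minutes, with or without an NADPH generating system. Read-out is percent of compound remaining. Values are the average of triplicates ± standard deviation.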

[3] = Metabolic stability in human liver microsomes assessed as compound remaining at 1 uM after 30 mins by LC/MS/MS analysis in absence of NADPH generating system; format: ADME; conditions: read-out: Stability; in short: as §1
[4] = Solubility of compound in sodium phosphate buffer at pH 7.4; format: physicochemical
In short: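 Measured in 0.1 M sodium phosphate buffer, pH 7.4, containing 1% DMSO; reported as a concentration range bracketing the solubility limit (μM).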

Cc1ccc(-c2cc(CNC(=O)NCC34CC5CC(CC(C5)C3)C4)no2)cc1
IC50 [1]: 0.0154 µM | remaining at 0.5 h, 1 µM [2]: 0.4% | remaining at 0.5 h, 1 µM [3]: 97% | solubility [4]: 75 µM (≈ 28.5 µg/mL)

COc1ccc(-c2cc(CNC(=O)NCC34CC5CC(CC(C5)C3)C4)no2)cc1
IC50 [1]: 0.0129 µM | remaining at 0.5 h, 1 µM [2]: 0.8% | remaining at 0.5 h, 1 µM [3]: 87% | solubility [4]: 100 µM (≈ 39.6 µg/mL)

O=C(NCc1cc(-c2ccco2)on1)NCC12CC3CC(CC(C3)C1)C2
IC50 [1]: 0.0049 µM | remaining at 0.5 h, 1 µM [2]: 0.4% | remaining at 0.5 h, 1 µM [3]: 91% | solubility [4]: 75 µM (≈ 26.7 µg/mL)

Cc1cc(CNC(=O)NCC23CC4CC(CC(C4)C2)C3)on1
IC50 [1]: 0.0067 µM | remaining at 0.5 h, 1 µM [2]: 2.9% | remaining at 0.5 h, 1 µM [3]: 72% | solubility [4]: 450 µM (≈ 137 µg/mL)

CCc1cc(CNC(=O)NCC23CC4CC(CC(C4)C2)C3)on1
IC50 [1]: 0.0294 µM | solubility [4]: 300 µM (≈ 95.2 µg/mL)

CC(C)c1cc(CNC(=O)NCC23CC4CC(CC(C4)C2)C3)on1
IC50 [1]: 0.0446 µM | solubility [4]: 125 µM (≈ 41.4 µg/mL)

O=C(NCc1cc(-c2cccc(F)c2)no1)NCC12CC3CC(CC(C3)C1)C2
IC50 [1]: 0.0166 µM | remaining at 0.5 h, 1 µM [2]: 0.3% | remaining at 0.5 h, 1 µM [3]: 97% | solubility [4]: 75 µM (≈ 28.8 µg/mL)

O=C(NCc1cc(-c2ccc(F)cc2)no1)NCC12CC3CC(CC(C3)C1)C2
IC50 [1]: 0.0105 µM | solubility [4]: 50 µM (≈ 19.2 µg/mL)

CC(C)c1cc(CN(C)C(=O)NCC23CC4CC(CC(C4)C2)C3)no1
IC50 [1]: 0.576 µM | solubility [4]: 200 µM (≈ 69.1 µg/mL)

Cc1cc(C2CCCN2C(=O)NCC23CC4CC(CC(C4)C2)C3)no1 (stereo unspecified)
IC50 [1]: 0.524 µM | solubility [4]: 525 µM (≈ 180 µg/mL)

CC(C)c1cc(C2CCCN2C(=O)NCC23CC4CC(CC(C4)C2)C3)no1 (stereo unspecified)
IC50 [1]: 0.247 µM | solubility [4]: 250 µM (≈ 92.9 µg/mL)

CC(C)c1cc(CN(C)C(=O)NCC23CC4CC(CC(C4)C2)C3)on1
IC50 [1]: 0.191 µM | solubility [4]: 350 µM (≈ 121 µg/mL)

Cc1cc(C2CCCN2C(=O)NCC23CC4CC(CC(C4)C2)C3)on1 (stereo unspecified)
IC50 [1]: 0.091 µM | solubility [4]: 575 µM (≈ 197 µg/mL)

Cc1ccc(-c2cc(CNC(=O)NC34CC5CC(C)(CC(C)(C5)C3)C4)no2)cc1
IC50 [1]: 0.0258 µM | remaining at 0.5 h, 1 µM [2]: 0.4% | remaining at 0.5 h, 1 µM [3]: 115% | solubility [4]: 125 µM (≈ 49.2 µg/mL)

COc1ccc(-c2cc(CNC(=O)NC34CC5CC(C)(CC(C)(C5)C3)C4)no2)cc1
IC50 [1]: 0.015 µM | remaining at 0.5 h, 1 µM [2]: 0.4% | remaining at 0.5 h, 1 µM [3]: 102% | solubility [4]: 25 µM (≈ 10.2 µg/mL)

CC12CC3CC(C)(C1)CC(NC(=O)NCc1cc(-c4ccco4)on1)(C3)C2
IC50 [1]: 0.0041 µM | remaining at 0.5 h, 1 µM [2]: 0.3% | remaining at 0.5 h, 1 µM [3]: 95% | solubility [4]: 75 µM (≈ 27.7 µg/mL)

Cc1cc(CNC(=O)NC23CC4CC(C)(CC(C)(C4)C2)C3)on1
IC50 [1]: 0.123 µM | remaining at 0.5 h, 1 µM [2]: 0.1% | remaining at 0.5 h, 1 µM [3]: 83% | solubility [4]: 200 µM (≈ 63.5 µg/mL)

CC12CC3CC(C)(C1)CC(NC(=O)NCc1cc(-c4cccc(F)c4)no1)(C3)C2
IC50 [1]: 0.017 µM | remaining at 0.5 h, 1 µM [2]: 0.4% | remaining at 0.5 h, 1 µM [3]: 92% | solubility [4]: 75 µM (≈ 29.8 µg/mL)
